Measured values taken from ChEMBL document CHEMBL2346625 (Bioorg Med Chem, 2013).
Converted amounts (≈) assume the structure as drawn.

Columns and labels:
[1] = Kinetic solubility of the compound in phosphate-buffered saline at 0.87 to 99 uM by UV/Vis spectrophotometry; format: physicochemical
Outline: (§1)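 10 mM DMSO stocks serially diluted in DMSO, then added 1:100 to PBS at 37 °C, giving final 0.87–99 μM. Plate shaken, incubated 5 min at 37 °C, and OD600 read (n = 3). Solubility taken as the midpoint between the first concentration with OD600 ≥ 0.005 AU above background and the preceding concentration, ± half the interval.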

[2] = Kinetic solubility of the compound in aqueous Todd Hewitt bacterial media at 0.87 to 99 uM by UV/Vis spectrophotometry; format: physicochemical; conditions: read-out: Kinetic_solubility
Outline: as §1, with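 “Todd-Hewitt broth” for “PBS”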

Liver [3] = assay: (§2) Half life in mouse liver microsomes at 0.5 to 1 uM by LC-MS/MS analysis; format: ADME, Microsome; conditions: microsomes, 1 µM
Streptococcus pyogenes = assay: Growth inhibition of Streptococcus pyogenes UMAA2616 at 50 uM relative to control; format: organism-based; conditions: in vitro
Outline: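 Diluted 1:1000 into THY containing compound at 50 μM in 0.1% DMSO and grown in triplicate at 37 °C to OD600 ≈ 1.0. Growth given as OD600 test/DMSO control; mean of at least three experiments ± SD.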

Streptokinase = target: T1, Streptokinase (Streptococcus pyogenes, UniProt P96471)
T1 sequence (P96471 whole entry): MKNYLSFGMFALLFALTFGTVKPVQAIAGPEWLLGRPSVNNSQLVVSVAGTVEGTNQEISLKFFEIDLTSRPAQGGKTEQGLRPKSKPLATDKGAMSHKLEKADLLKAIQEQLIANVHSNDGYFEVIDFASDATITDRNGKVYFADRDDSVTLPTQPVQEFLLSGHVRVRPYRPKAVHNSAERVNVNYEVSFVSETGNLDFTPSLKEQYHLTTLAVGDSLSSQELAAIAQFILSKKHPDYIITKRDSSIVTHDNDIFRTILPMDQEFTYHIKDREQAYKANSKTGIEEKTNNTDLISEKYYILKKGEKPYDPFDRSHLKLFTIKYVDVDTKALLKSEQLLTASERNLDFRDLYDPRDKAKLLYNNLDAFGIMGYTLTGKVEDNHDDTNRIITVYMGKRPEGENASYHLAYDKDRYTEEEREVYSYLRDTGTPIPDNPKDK

[4] = as §2; format: ADME, Microsome; conditions: liver microsomes
[5] = target: T2, Streptokinase (Streptococcus pyogenes) (UniProt P96471); assay: Inhibition of Streptococcus pyogenes UMAA2616 streptokinase assessed as cleavage of S-2403 to colored product p-nitroaniline at 50 uM after 2 hrs relative to control
T2 sequence (whole entry): T1 sequence (P96471 whole entry)
Outline: (§3)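 UMAA2616 grown in THY (0.1% DMSO, compound at 5 or 50 μM) at 37 °C to OD600 ≈ 1.0, then centrifuged. Supernatant mixed with PBS, human plasma and S-2403 plasmin substrate and incubated 2 h at 37 °C; A405 read. Activity came from a DMSO-culture standard curve, was corrected for growth by OD600 and expressed as test/control. Mean of at least three experiments ± SD.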

[6] = target: T2, Streptokinase (Streptococcus pyogenes); assay: Inhibition of Streptococcus pyogenes UMAA2616 streptokinase assessed as cleavage of S-2403 to colored product p-nitroaniline at 5 uM after 2 hrs relative to control; outline: as §3
Liver [7] = assay: Metabolic stability in mouse liver microsomes assessed as oxidation of compound; format: ADME, Microsome

SMILES	t1/2 (Liver [3])	T/C (Streptococcus pyogenes)	further results
C=CCn1c(SCCCC)nc2c(c1=O)C1(CCCCC1)Cc1ccccc1-2 [CCG-2979]	37.2 min	0.95	solubility kinetic [1]: 2 µM (≈ 0.789 µg/mL); solubility kinetic [2]: 9 µM (≈ 3.55 µg/mL); IC50 (Streptokinase): > 50 µM
CCSc1nc2c(c(=O)n1CC(F)(F)F)C(C)(C)Cc1ccc(OC)cc1-2	–	1.01	half-life [4]: 3 min
C=CCn1c(SCCOC)nc2c(c1=O)C(C)(C)Cc1ccccc1-2	1.7 min	–	solubility kinetic [2]: 22.5 µM (≈ 8.02 µg/mL)
CCn1c(SCc2ccccc2)nc2c(c1=O)C1(CCCC1)Cc1ccccc1-2	–	1.07	–
C=CCn1c(SCc2ccccc2)nc2c(c1=O)C(C)(C)Cc1ccccc1-2	–	–	solubility kinetic [2]: 9 µM (≈ 3.5 µg/mL)
C=CCn1c(SCCOC)nc2c(c1=O)C(C)(C)Cc1cc(C(=O)NCCc3c[nH]cn3)ccc1-2	–	0.99	–
C=CCn1c(SCC(N)=O)nc2c(c1=O)C(C)(C)Cc1ccccc1-2	< 2 min	1	–
C=CCn1c(SCc2ccc(NC(C)=O)cc2)nc2c(c1=O)C1(CCCCC1)Cc1ccccc1-2	–	0.96	–
C=CCn1c(SCC)nc2c(c1=O)C(C)(C)Cc1cc(OCCCCCCC)ccc1-2	–	1.05	–
C=CCn1c(SCC)nc2c(c1=O)C(C)(C)Cc1cc(OCCOC)ccc1-2	–	0.85	–
C=CCn1c(SCC)nc2c(c1=O)C(C)(C)Cc1cc(OCCCC)ccc1-2	–	0.87	–
C=CCn1c(OCC)nc2c(c1=O)C1(CCCCC1)Cc1ccccc1-2	–	1.02	solubility kinetic [2]: 14.5 µM (≈ 5.08 µg/mL)
COCCSc1nc2c(c(=O)n1CCc1ccc(OC)cc1)C(C)(C)Cc1ccccc1-2	–	0.97	T/C [5]: 0.61; T/C [6]: 0.71; half-life [4]: 9.4 min
C=CCn1c(SCC)nc2c(c1=O)C(C)(C)Cc1cc(OCCc3ccccc3)ccc1-2	–	1.01	–
C=CCn1c(SCCOC)nc2c(c1=O)C1(CCCCC1)Cc1ccccc1-2	6.4 min	0.99	Stability (Liver [7]): Stable; solubility kinetic [2]: 9 µM (≈ 3.57 µg/mL)
C=CCn1c(SCCOC)nc2c(c1=O)C(C)(C)Cc1cc(C(=O)NCc3ccccc3)ccc1-2	–	1.07	–

SMILES	t1/2 (Liver [3])	T/C (Streptococcus pyogenes)	further results
C=CCn1c(NCC)nc2c(c1=O)C(C)(C)Cc1cc(CC(=O)OCC)ccc1-2	–	1.02	–
C=CCn1c(SCCOC)nc2c(c1=O)C(C)(C)Cc1cc(C(=O)O)ccc1-2	–	0.86	–
C=CCn1c(NCC)nc2c(c1=O)C1(CCCCC1)Cc1ccccc1-2	–	0.32	solubility kinetic [2]: 9 µM (≈ 3.15 µg/mL)
C=CCn1c(SC)nc2c(c1=O)C1(CCCCC1)Cc1ccccc1-2	13.5 min	–	solubility kinetic [2]: 22 µM (≈ 7.76 µg/mL)
CCn1c(SCCOC)nc2c(c1=O)C(C)(C)Cc1ccccc1-2	0.8 min	0.39	–
C=CCn1c(SCc2ccccn2)nc2c(c1=O)C(C)(C)Cc1ccccc1-2	–	1.05	–
C=CCn1c(SCc2ccccc2)nc2c(c1=O)C1(CCCCC1)Cc1ccccc1-2 [CCG-102487]	0.6 min	0.96	solubility kinetic [2]: 9 µM (≈ 3.86 µg/mL); IC50 (Streptokinase): > 50 µM
C=CCn1c(OCC)nc2c(c1=O)C(C)(C)Cc1ccccc1-2	0.9 min	0.5	–
C=CCn1c(NCC)nc2c(c1=O)C(C)(C)Cc1ccccc1-2	1.1 min	0.06	–
C=CCn1c(SCC(=O)OCC)nc2c(c1=O)C(C)(C)Cc1ccccc1-2	–	1.01	–
C=CCn1c(SCCO)nc2c(c1=O)C(C)(C)Cc1ccccc1-2	–	0.06	–
C=CCn1c(SCC#N)nc2c(c1=O)C(C)(C)Cc1ccccc1-2	20.6 min	1	solubility kinetic [1]: 3 µM (≈ 1.01 µg/mL); solubility kinetic [2]: 34.5 µM (≈ 11.6 µg/mL)
C=CCn1c(SCc2ccc(OC)cc2)nc2c(c1=O)C1(CCCCC1)Cc1ccccc1-2	–	1.05	–
C=CCn1c(SCCN(C)C)nc2c(c1=O)C1(CCCCC1)Cc1ccccc1-2	–	0.88	–
C=CCn1c(SCC)nc2c(c1=O)C(C)(C)Cc1ccc(OCCOC)cc1-2	–	1.02	–
